AHR activator: AHR activators, primary screen, cell-based, luminescence, luciferase reporter, human. AHR-responsive luciferase reporter cells. activation, % at 5 µM. 2.5% of 320,000 active. AID 2796, 2010; in the data active = activation above about 47%;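 note: 0% = vehicle wells and 100% = reference agonist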
Target sequence (P35869 whole entry, looked up): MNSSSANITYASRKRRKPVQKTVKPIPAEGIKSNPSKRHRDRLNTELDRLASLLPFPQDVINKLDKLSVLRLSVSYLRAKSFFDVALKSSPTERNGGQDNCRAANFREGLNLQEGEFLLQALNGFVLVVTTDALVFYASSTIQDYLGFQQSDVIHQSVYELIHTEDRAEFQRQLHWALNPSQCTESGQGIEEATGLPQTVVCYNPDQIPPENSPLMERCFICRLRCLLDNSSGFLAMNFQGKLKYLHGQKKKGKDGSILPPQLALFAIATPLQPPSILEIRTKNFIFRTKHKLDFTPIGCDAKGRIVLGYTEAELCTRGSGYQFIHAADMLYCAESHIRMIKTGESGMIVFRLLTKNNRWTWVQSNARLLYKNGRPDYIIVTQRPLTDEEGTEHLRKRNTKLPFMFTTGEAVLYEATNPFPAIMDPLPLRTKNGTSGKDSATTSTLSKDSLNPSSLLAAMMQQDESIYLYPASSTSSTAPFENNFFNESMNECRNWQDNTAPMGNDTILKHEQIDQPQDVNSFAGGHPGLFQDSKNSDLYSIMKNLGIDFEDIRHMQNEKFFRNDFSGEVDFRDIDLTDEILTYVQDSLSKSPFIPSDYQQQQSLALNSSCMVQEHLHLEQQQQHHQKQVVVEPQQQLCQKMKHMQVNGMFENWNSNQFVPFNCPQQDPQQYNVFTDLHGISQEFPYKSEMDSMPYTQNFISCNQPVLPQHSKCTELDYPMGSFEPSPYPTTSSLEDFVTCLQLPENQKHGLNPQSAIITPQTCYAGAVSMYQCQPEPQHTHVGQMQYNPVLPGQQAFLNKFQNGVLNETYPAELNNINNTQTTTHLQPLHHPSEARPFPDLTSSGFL
m5-HT2A agonist: mouse Htr2a agonists via beta-arrestin recruitment, primary screen, cell-based, luminescence; AID 624169, 2012; activation, % at 7.6 µM; CHO-K1 mHTR2A beta-arrestin complementation; percent of 30 µM serotonin response; 0.66% of 360,000 active;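 active = activation above a run cutoff, the mean activation of all tested compounds plus 3 SD, cut at about 14% in these data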;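 note: 0% = plate median of compound wells and 100% = 30 µM serotonin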
Tb MetRS inh: T. brucei MetRS inhibitors, primary screen, biochemical, luminescence | 0.4% of 360,000 active | purified T. brucei MetRS, ATP depletion, Kinase-Glo luminescence | AID 624268, 2012 | inhibition, % at 11.9 µM | methionyl-tRNA synthetase (Trypanosoma brucei brucei);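 active = inhibition above a per-plate cutoff of the control wells' mean inhibition plus 3 SD, cut at about 5.5% in these data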;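 note: 0% = DMSO wells median and 100% = median of wells with control inhibitor compound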
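assay system = parasite MetRS enzyme | timing = 15 min preincubation, 2 h reaction, all 25 °C | evaluation = percent inhibition relative to median high and low control wells | medium = HEPES buffer containing pyrophosphatase, BSA, spermine, DTT | compound = single dose, 11.9 µM final nominal, 0.9% final DMSO | detection = Kinase-Glo luminescence, ATP depletion format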
MsrA act: bovine MsrA enzyme activators, primary screen, biochemical, absorbance, HTS; purified bovine MsrA, absorbance read-out; 0.3% of 360,000 active; activation, % at 10.6 µM; in the data active = activation above about 7.5%;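 note: 0% = vehicle and 100% = reference activator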
MsrA inhibitor: bovine MsrA enzyme inhibitors, primary screen, biochemical, absorbance, HTS; Methionine sulfoxide reductase A (Bos taurus); purified bovine MsrA, absorbance read-out; inhibition, % at 15.5 µM; 0.75% of 360,000 active; AID 651718, 2012; in the data active = inhibition above about 4.5%;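 note: 0% = vehicle wells with enzyme and 100% = reference inhibitor wells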
AI-2 QS mod: Vibrio harveyi AI-2 quorum sensing modulators, primary screen, JMH597 strain, luminescence/OD600 ratio. Vibrio harveyi JMH597 AI-2 luminescence/OD600 ratio, 9 h; active compounds read low; strain lacks LuxN and CqsS sensors; 0 = neutral-control median. activity change, % at 7.5 µM. AID 2094, 2009. 0.4% of 300,000 active; in the data active = activity change below about -75%, passing the limit was not always enough;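 note: luminescence divided by OD600 gain over 9 h not by final OD600 alone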
An asterisk follows results filed as active; . = no result shown. In the library only some 4.4% were active in any assay of this set; here they are far more common.

SMILES	AHR activator	m5-HT2A agonist	Tb MetRS inh	MsrA act	MsrA inhibitor	AI-2 QS mod
Cc1ccccc1-c1ccc2c(c1)[C@@H]1C[C@H]3[C@@H](CN1CC2)[C@H](C)OC(C1CCCCC1)N3C (some centres undefined)	.	.	.	.	-1	.
Cc1cccc(N2N=C(C(=O)N3Cc4ccccc4CC3C(N)=O)CCC2=O)c1 (centres undefined)	9	-4	0	-2	0	.
COc1ccc(C)cc1NC(=O)C(OC(=O)C1CC1)c1ccccc1 (centres undefined)	55*	-4	0	-3	0	9
COCCN(C(=O)COC(=O)Cc1ccc(Cl)cc1Cl)c1c(N)n(Cc2ccccc2)c(=O)[nH]c1=O	-2	11	0	-3	0	11
C#CCNC(=O)C1=C[C@H](c2coc3ccccc3c2=O)C[C@H](OCCCCO)O1	20	8	0	4	0	16
Cc1ccc(-c2cc(-c3ccccc3[N+](=O)[O-])[nH]n2)c(O)c1	60*	-6	0	-1	2	16
Nc1cccc(-c2cn3cc(C(F)(F)F)cc(Cl)c3n2)c1	63*	-1	0	-3	1	24
Cc1ccc(NC(=O)c2cc(S(=O)(=O)Nc3ccc(C)cc3)cs2)cc1	45	-7	0	-2	0	-79*
O=C(Nc1ccccc1)c1cc2ccc3ccccc3c2s1	69*	-4	0	-2	2	3
O=C(O)c1ccccc1/C=N/Nc1ccc(S(=O)(=O)N2CCOCC2)cc1[N+](=O)[O-]	-1	-1	0	0	3	25
CN(C)/C=N/c1nc2nccc(-c3cccnc3)n2n1	58*	-2	0	-3	2	10
COc1cc(NS(=O)(=O)c2ccc(Nc3nc(-c4cccc([N+](=O)[O-])c4)cs3)cc2)nc(OC)n1	-1	4	0	-3	1	5
COc1ccccc1/C=N\NC(=O)c1ccc(COc2ccc(C)c(C)c2)o1	49*	9	-1	-7	1	14
S=c1nc(-c2ccccc2)[nH]c2ccccc12	57*	-2	0	0	3	16
COc1ccc(NC(=S)/N=C(\N)Nc2nc(C)c3ccc(C)cc3n2)cc1	55*	-5	0	0	0	-8
Oc1ccc(N=Nc2c(O)ccc3ccccc23)cc1	79*	-9	0	-4	-1	-6
Cc1ccccc1-c1cccc2c3c([nH]c12)[C@@H]1C[C@H]2[C@@H](C(=O)N1CC3)[C@H](C)ON2C	.	.	.	.	-1	.
CN=c1sc(C(=O)Nc2ccccc2)c(C)n1C	72*	-2	0	-4	2	17
Cc1ccc(C(=O)NNC(=S)NC(=O)c2ccccc2)cc1	1	-9	-1	-7	2	-84*
Cc1ccc(O)c(-c2cc(-c3cccc(Br)c3)n[nH]2)c1	70*	-3	0	-3	0	20
CCC(=O)NNc1nc2c(C)cccc2s1	23	7	-1	-6	1	13
Cc1cn(CC(=O)NCc2ccc(N(C)C)cc2)c(=O)[nH]c1=O	.	2	0	-1	-1	.
FC(F)(F)c1cc(-c2cccs2)nc(-n2cc(Br)cn2)n1	50*	-2	0	-1	0	33
O=C(Cc1cccc(NC(=O)C2CCCN(C(=O)c3ccccc3)C2)c1)Nc1ccc(C(=O)N2CCOCC2)cc1 (centres undefined)	.	1	0	-3	-2	.
O=C(OCc1ccccc1)N1CCC2CC1c1cc(-c3ccccc3)ccc12 (centres undefined)	.	1	-1	0	-1	.
CCOC(=O)CSc1ccc(C(=O)Nc2ccc(Cl)cc2)cn1	58*	1	0	-3	1	16
COc1ccc(/C=N/N(C(C)=O)c2nc(-c3ccc(C)cc3)cs2)cc1	13	-1	0	-2	-1	14
COC(=O)[C@]12C[C@H](CC(=O)NCc3cccs3)C(=O)N(Cc3ccccc3)C1=C[C@H](C(C)(C)C)O[C@@H]2C	.	.	.	.	0	.
Nc1ccc(N=Nc2ccccc2O)c(N)c1	72*	-8	0	-2	0	20

Assay outcomes as filed in PubChem BioAssay.
